In the array DNA melting data of Ke et al. (doi:10.1101/2024.01.08.574731) one finds Tm and folding enthalpy data, which are given here for 36 sequences.

Data set [1] is described as follows: melting temperature; fluorescence melt of hairpins on a sequencing array, two-state fit, raised by 9.35 °C to match UV melts. The following applies: sodium 0.088 M. In a few lines:
(§1)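 Cy3 signals were normalised both to pre-quench Cy3 and to control constructs. They came from library hairpins carrying annealed Cy3 and quencher oligos on a sequenced MiSeq flow cell, imaged in 50 mM Na-HEPES pH 8.0, 25 mM NaCl, in 2.5 °C steps up to 60 °C. Bootstrapped two-state fits gave melting temperature and folding enthalpy, and four replicates were combined by inverse variance. Fitted temperatures were then raised by 9.35 °C to match UV melts.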

Data set [2] can be described thus: folding enthalpy; higher = less favourable; fluorescence melt of hairpins on a sequencing array, two-state fit. The note with it: sodium 0.088 M. In a few lines:
as §1

In the case of GGCCCGGGAAACCAGGCC ((((.((....)).)))), the Tm in data set [1] came to 55.3 °C. Moreover, the folding enthalpy in data set [2] is -37.9 kcal/mol.
The like results for GGCCCGTCGAAAGACGCC (((..(((....)))))) were, in that order, 37 °C and -8.97 kcal/mol.
Consider GGCCCTCGAAAGAGAGCC (((.(((....))).))), for which the Tm in data set [1] is 53.3 °C. Further, the folding enthalpy in data set [2] is -46.6 kcal/mol.
For the sequence GGCCGACCGAAAGGTGCC (((..(((....)))))), the Tm in data set [1] came out at 49.5 °C. Also, in data set [2], the folding enthalpy is -25.5 kcal/mol.
For GGCCGACGAAAGTCCGCC (((.(((....))).))), the Tm in data set [1] amounted to 55.1 °C. The folding enthalpy in data set [2] was -39 kcal/mol.
The like results for GGCCGAGGAAACTCAGCC (((.(((....))).))) were, in that order, 46.4 °C and -32 kcal/mol.
For GGCCGAGGAAACTTGGCC ((((.((....)).)))) the same measures were 59.4 °C and -49.1 kcal/mol.
With GGCCGCGAAAGCGCAGCC ((((((....)))..))), the Tm in data set [1] came to 58.4 °C. In data set [2], the folding enthalpy is -20.7 kcal/mol.
Take GGCCGCTCGAAAGAGGCC (((..(((....)))))): the Tm in data set [1] worked out at 56.5 °C. Also, the folding enthalpy in data set [2] was -48.5 kcal/mol.
GGCCGGCGAAAGCCAGCC (((.(((....))).))): the Tm in data set [1] turned out to be 68.1 °C. The folding enthalpy in data set [2] is -22.4 kcal/mol.
On to GGCCGGCGAAAGCCCGCC (((.(((....))).))), for which the Tm in data set [1] amounted to 59.7 °C. Further, the folding enthalpy in data set [2] was -29.9 kcal/mol.
For GGCCGGGGAAACCCAGCC (((.(((....))).))) the same measures were 51.7 °C and -42.6 kcal/mol.
In the case of GGCCGTACGAAAGTAGCC (((..(((....)))))), in data set [1], the Tm is 42.3 °C. In addition, the folding enthalpy in data set [2] is -22.6 kcal/mol.
For GGCCGTCGAAAGACTGCC (((.(((....))).))) the same measures were 56.8 °C and -42.8 kcal/mol.
Take GGCCTAACGAAAGTTGCC (((..(((....)))))): the Tm in data set [1] is 38.7 °C. The folding enthalpy in data set [2] was -20.9 kcal/mol.
For GGCCTCCCGAAAGGGGCC (((..(((....)))))) the same measures were 59.1 °C and -18.7 kcal/mol.
For GGCCTCCGAAAGGAGCC (((.(((....)))))) the same measures were 62.4 °C and -16.5 kcal/mol.
For GGCCTCCGAAAGGATGCC (((.(((....))).))) the same measures were 56.5 °C and -37.2 kcal/mol.
As to GGCCTCGAAAGAGACGCC ((((((....)))..))), in data set [1], the Tm stood at 47.7 °C. Moreover, in data set [2], the folding enthalpy was -24.3 kcal/mol.
The like results for GGCCTCGAAAGAGAGCC ((((((....))).))) were, in that order, 58.1 °C and -37.5 kcal/mol.
Turning to GGCCTCGAAAGAGAGGCC ((((((....)))..))), in data set [1], the Tm came to 66.9 °C. Moreover, in data set [2], the folding enthalpy is -29.1 kcal/mol.
In the case of GGCCTCGAAAGAGTAGCC ((((((....)))..))), the Tm in data set [1] came to 49.2 °C. For the same sequence, in data set [2], the folding enthalpy is -25.9 kcal/mol.
As for GGCCTCGAAAGAGTCGCC ((((((....)))..))), the Tm in data set [1] stood at 45 °C. Moreover, the folding enthalpy in data set [2] was -23.3 kcal/mol.
For GGCCTCGAAAGAGTTGCC ((((((....)))..))) the same measures were 45.5 °C and -17.2 kcal/mol.
For GGCCTGCGAAAGCACGCC (((.(((....))).))) the same measures were 53.4 °C and -37.6 kcal/mol.
For GGCCTGGGAAACCGGGCC ((((.((....)).)))) the same measures were 66.3 °C and -30.6 kcal/mol.
Regarding GGCCTTCGAAAGAAGCC (((.(((....)))))), the Tm in data set [1] was determined as 51.4 °C. The folding enthalpy in data set [2] was -27.6 kcal/mol.
As for GGCCTTGGAAACAGGGTC (.((.((....)).)).), the Tm in data set [1] is 37.6 °C. Moreover, the folding enthalpy in data set [2] is -25 kcal/mol.
For GGCGACGAAAGTCAAGCC ((((((....)))..))) the same measures were 54.7 °C and -39.6 kcal/mol.
Turning to GGCGACGAAAGTCAGGCC ((((((....)))..))), in data set [1], the Tm came out at 55.5 °C. Besides, the folding enthalpy in data set [2] was -31.3 kcal/mol.
In the case of GGCGACGAAAGTCCAGCC ((((((....)))..))), the Tm in data set [1] is 51.1 °C. Also, the folding enthalpy in data set [2] was -27.1 kcal/mol.
The like results for GGCGACGAAAGTCCTGCC ((((((....)))..))) were, in that order, 46 °C and -20.4 kcal/mol.
For GGCGACGAAAGTCGGGCC ((((((....)))..))) the same measures were 53.3 °C and -11 kcal/mol.
The like results for GGCGACGCGAAAGCGGCC (((..(((....)))))) were, in that order, 57.6 °C and -11.1 kcal/mol.
Consider GGCGAGCCGAAAGGCGCC (((..(((....)))))), for which the Tm in data set [1] stood at 65 °C. Also, the folding enthalpy in data set [2] was -13.1 kcal/mol.
On to GGCGAGGCGAAAGCCGCC (((..(((....)))))), for which the Tm in data set [1] stood at 66.9 °C. Further, the folding enthalpy in data set [2] is -17.3 kcal/mol.
